Experimental data taken from publication PMC12796350 (Scientific Reports, 2025).
Like-named read-outs stand apart in the source and are kept apart here.

Columns and labels:
[1] = test system: A549 (human lung adenocarcinoma) cells; assay: MTT cytotoxicity assay, A549; assay type: cell-based; conditions: for IC50: read-out: IC50 A549; for SI A549 (Selectivity Index): SI = IC50 for normal cell line (HaCaT)/IC50 cancer cell line
How it was run: (§1)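 Cells were seeded in 96-well plates at 1 × 10^4 per well in DMEM with 2% FBS and exposed 72 h to a range of test-compound concentrations. MTT (0.5 mg/mL) was added for 4 h, and formazan was dissolved in 0.04 M HCl/isopropanol. A570 was read relative to untreated control. […] SI = IC50 in HaCaT keratinocytes / IC50 in the cancer line. Mean SD.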

[2] = test system: HeLa (human cervical cancer) cells; assay: MTT cytotoxicity assay, HeLa; assay type: cell-based; conditions: for IC50: 72 h, read-out: IC50 HeLa; for SI HeLa (Selectivity Index): SI = IC50 for normal cell line (HaCaT)/IC50 cancer cell line
How it was run: as §1

[3] = test system: SW620 (human colorectal cancer) cells; assay: MTT cytotoxicity assay, SW620; assay type: cell-based; conditions: for SI SW620 (Selectivity Index): SI = IC50 for normal cell line (HaCaT)/IC50 cancer cell line
How it was run: as §1

[4] = test system: HTB-140 (human melanoma) cells; assay: MTT cytotoxicity assay, HTB-140; assay type: cell-based; conditions: for IC50: 72 h, read-out: IC50 HTB-140; for SI HTB-140 (Selectivity Index): SI = IC50 for normal cell line (HaCaT)/IC50 cancer cell line
How it was run: as §1

[5] = test system: HaCaT (immortalized human keratinocytes); assay: MTT cytotoxicity assay, HaCaT normal cells; assay type: cell-based; conditions: 72 h, read-out: IC50 HaCaT (normal cells)
HTB-140 cells [6] = assay: Apoptosis, Annexin V-FITC/7-AAD flow cytometry, HTB-140; assay type: cell-based, human
How it was run: (§2)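 Human HTB-140, A549, HeLa, SW620 or HaCaT cells were grown in DMEM with 2% FBS at 1 × 10^4 cells per well and preincubated 72 h with test compound. Camptothecin, 4 µM for 4 h, served as the positive control. Cells were dual-stained with Annexin V-FITC and 7-AAD, and 10,000 cells were analysed by flow cytometry. Annexin+/7-AAD− cells counted as early apoptotic; Annexin+/7-AAD+ as late apoptotic or necrotic.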

A549 cells = assay: Apoptosis, Annexin V-FITC/7-AAD flow cytometry, A549; assay type: cell-based, human; conditions: for cells in late apoptosis or necrosis: A549, IC50 concentration, 72 h
How it was run: as §2

HaCaT cells [7] = assay: LDH release assay, HaCaT; assay type: cell-based, human; conditions: 25 µM, 72 h
HTB-140 cells [8] = assay: LDH release assay, HTB-140; assay type: cell-based, human; conditions: 25 µM, 72 h
[9] = test system: interleukin-6 (IL-6) release, A549 cells; assay: IL-6 level by ELISA, A549; assay type: cell-based, human; conditions: A549, IC50 dose, 72 h
How it was run: (§3)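 Cells were seeded at 1 × 10^4 per well in DMEM with 2% FBS and exposed to test compound for 72 h. IL-6 in the culture supernatant was measured with a commercial ELISA kit and compared with untreated control. Data are mean ± SD from three independent experiments, each run in triplicate, compared by Student's t-test.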

[10] = test system: interleukin-6 (IL-6) release, HeLa cells; assay: IL-6 level by ELISA, HeLa; assay type: cell-based, human; conditions: IC50 dose, 72 h
How it was run: as §3

[11] = test system: interleukin-6 (IL-6) release, HTB-140 cells; assay: IL-6 level by ELISA, HTB-140; assay type: cell-based, human; conditions: HTB-140, IC50 dose, 72 h
How it was run: as §3

[12] = test system: interleukin-6 (IL-6) release, SW620 cells; assay: IL-6 level by ELISA, SW620; assay type: cell-based, human; conditions: SW620, IC50 dose, 72 h
How it was run: as §3

HeLa cells = assay: Apoptosis, Annexin V-FITC/7-AAD flow cytometry, HeLa; assay type: cell-based, human; conditions: 4 µM, 4 h
How it was run: as §2

HaCaT cells [13] = assay: Apoptosis, Annexin V-FITC/7-AAD flow cytometry, HaCaT; assay type: cell-based, human; conditions: 4 µM, 4 h
How it was run: as §2

SW620 cells = assay: Apoptosis, Annexin V-FITC/7-AAD flow cytometry, SW620; assay type: cell-based, human; conditions: SW620, 4 µM, 4 h
How it was run: as §2

[14] = Homo sapiens, SW-620, 72 h, read-out: IC50 SW620, MTT, 72 h, mean SD
[15] = HTB-140, IC50 concentration, 72 h
[16] = read-out: IC50 SW620, MTT, 72 h, mean SD

CCc1cc(=O)c2c(O)c3ccoc3c(O)c2o1 [Compound 1, 7-ethyl-4,9-dihydroxy-5 H-furo[3,2-g][1]benzopyran-5-one]
IC50 ([1]; Homo sapiens, A549, 72 h): 39.8 ± 7.9 µM | SI A549 (Selectivity Index) [1]: 1.25 | IC50 ([2]; Homo sapiens, HeLa): 41.5 ± 4.6 µM | SI HeLa (Selectivity Index) [2]: 1.20 | IC50 [3, 14]: 21.1 ± 4.4 µM | SI SW620 (Selectivity Index) [3]: 2.36 | IC50 ([4]; Homo sapiens): 30.4 ± 8.7 µM | SI HTB-140 (Selectivity Index) [4]: 1.64 | IC50 ([5]; Homo sapiens, HaCaT): 49.8 ± 7.9 µM

CCc1cc(=O)c2c(O)c3ccoc3c(OC)c2o1 [Compound 2, 7-ethyl-4-hydroxy-9-methoxy-5H-furo[3,2-g][1]benzopyran-5-one]
cells in early apoptosis (HTB-140 cells [6]; [15]): 19.5% | cells in late apoptosis or necrosis (HTB-140 cells [6]; [15]): 20.8% | IC50 ([1]; Homo sapiens, A549, 72 h): 36.5 ± 6.5 µM | SI A549 (Selectivity Index) [1]: 1.27 | cells in late apoptosis or necrosis (A549 cells): 63.2% | IC50 ([2]; Homo sapiens, HeLa): 29.2 ± 3.9 µM | SI HeLa (Selectivity Index) [2]: 1.59 | LDH release (HaCaT cells [7]): 13.5% | IC50 [3, 14]: 17.4 ± 3.5 µM | SI SW620 (Selectivity Index) [3]: 2.67 | LDH release (HTB-140 cells [8]): 30.4% | IC50 ([4]; Homo sapiens): 29.4 ± 3.4 µM | SI HTB-140 (Selectivity Index) [4]: 1.58 | IL-6 release effect vs control [9]: 38% | IC50 ([5]; Homo sapiens, HaCaT): 46.5 ± 8.5 µM

CCc1cc(=O)c2c(OCC(O)CN(CC)CC)c3ccoc3c(OC)c2o1 (stereo not shown) [Compound 3, 7-ethyl-9-methoxy-4-[3-(diethylamino)-2-hydroxypropoxy]-5H-furo[3,2-g][1] benzopyran-5-one]
IC50 ([1]; Homo sapiens, A549, 72 h): 33.6 ± 4.1 µM | SI A549 (Selectivity Index) [1]: 1.29 | IC50 ([2]; Homo sapiens, HeLa): 34.2 ± 4.9 µM | SI HeLa (Selectivity Index) [2]: 1.27 | IC50 [3, 14]: 12.7 ± 5.1 µM | SI SW620 (Selectivity Index) [3]: 3.41 | IC50 ([4]; Homo sapiens): 30.1 ± 4.7 µM | SI HTB-140 (Selectivity Index) [4]: 1.44 | inhibition of IL-6 release vs control [10]: 48% | IC50 ([5]; Homo sapiens, HaCaT): 43.3 ± 9.1 µM

CCc1cc(=O)c2c(OCC(O)CNC(C)C)c3ccoc3c(OC)c2o1 (stereo not shown) [Compound 4, 7-ethyl-9-methoxy-4-{2-hydroxy-3-[(propan-2-yl)amino]propoxy}-5H-furo[3,2-g][1]benzopyran-5-one]
IC50 ([1]; Homo sapiens, A549, 72 h): 32.3 ± 7.9 µM | SI A549 (Selectivity Index) [1]: 1.31 | cells in late apoptosis or necrosis (A549 cells): 55.6% | IC50 ([2]; Homo sapiens, HeLa): 27.4 ± 6.5 µM | SI HeLa (Selectivity Index) [2]: 1.54 | IC50 [3, 14]: 11.4 to 11.5 µM | SI SW620 (Selectivity Index) [3]: 3.68 | IC50 [3, 16]: 11.5 ± 6.6 µM | IC50 ([4]; Homo sapiens): 18.2 ± 3.6 µM | SI HTB-140 (Selectivity Index) [4]: 2.32 | reduction of IL-6 release vs control [11]: strongest effect | IC50 ([5]; Homo sapiens, HaCaT): 42.3 ± 7.9 µM | reduction of IL-6 secretion vs control [12]: around 50%

CCc1cc(=O)c2c(OCC(O)CN3CCC(C)CC3)c3ccoc3c(OC)c2o1 (stereo not shown) [Compound 5, 7-ethyl-9-methoxy-4-[2-hydroxy-3-(4-methylpiperidin-1-yl)propoxy]-5H-furo[3,2-g][1]benzopyran-5-one]
IC50 ([1]; Homo sapiens, A549, 72 h): 43.8 ± 8.3 µM | SI A549 (Selectivity Index) [1]: 1.00 | IC50 ([2]; Homo sapiens, HeLa): 32.6 ± 3.7 µM | SI HeLa (Selectivity Index) [2]: 1.34 | IC50 [3, 14]: 26.3 ± 3.3 µM | SI SW620 (Selectivity Index) [3]: 1.67 | IC50 ([4]; Homo sapiens): 29.4 ± 4.9 µM | SI HTB-140 (Selectivity Index) [4]: 1.49 | IC50 ([5]; Homo sapiens, HaCaT): 43.8 ± 8.3 µM

CCc1cc(=O)c2c(OCC(O)CN3CCCCC3)c3ccoc3c(OC)c2o1 (stereo not shown) [Compound 7, 7-ethyl-9-methoxy-4-[2-hydroxy-3-(piperidin-1-yl)propoxy]-5H-furo[3,2-g][1] benzopyran-5-one]
IC50 ([1]; Homo sapiens, A549, 72 h): 35.2 ± 6.3 µM | SI A549 (Selectivity Index) [1]: 1.47 | IC50 ([2]; Homo sapiens, HeLa): 32.3 ± 3.8 µM | SI HeLa (Selectivity Index) [2]: 1.61 | IC50 [3, 14]: 28.6 ± 5.5 µM | SI SW620 (Selectivity Index) [3]: 1.81 | IC50 ([4]; Homo sapiens): 32.5 ± 4.1 µM | SI HTB-140 (Selectivity Index) [4]: 1.60 | IC50 ([5]; Homo sapiens, HaCaT): 51.9 ± 6.3 µM

CCc1cc(=O)c2c(OCC(O)CNC(C)(C)C)c3ccoc3c(OC)c2o1 (stereo not shown) [Compound 8, 7-ethyl-9-methoxy-4-[3-(tert-butylamino)-2-hydroxypropoxy]-5H-furo[3,2-g][1] benzopyran-5-one]
IC50 ([1]; Homo sapiens, A549, 72 h): 38.4 ± 7.3 µM | SI A549 (Selectivity Index) [1]: 1.20 | IC50 ([2]; Homo sapiens, HeLa): 33.4 ± 4.6 µM | SI HeLa (Selectivity Index) [2]: 1.38 | IC50 [3, 14]: 26.3 ± 4.3 µM | SI SW620 (Selectivity Index) [3]: 1.75 | IC50 ([4]; Homo sapiens): 31.3 ± 2.6 µM | SI HTB-140 (Selectivity Index) [4]: 1.47 | IC50 ([5]; Homo sapiens, HaCaT): 46.1 ± 7.3 µM

CCc1cc(=O)c2c(OCC(O)CN3CCOCC3)c3ccoc3c(OC)c2o1 (stereo not shown) [Compound 9, 7-ethyl-9-methoxy-4-[2-hydroxy-3-(morpholin-4-yl)propoxy]-5H-furo[3,2-g][1] benzopyran-5-one]
IC50 ([1]; Homo sapiens, A549, 72 h): 37.6 ± 7.3 µM | SI A549 (Selectivity Index) [1]: 1.43 | IC50 ([2]; Homo sapiens, HeLa): 29.5 ± 4.6 µM | SI HeLa (Selectivity Index) [2]: 1.82 | IC50 [3, 14]: 21.9 ± 4.3 µM | SI SW620 (Selectivity Index) [3]: 2.45 | IC50 ([4]; Homo sapiens): 23.4 ± 2.6 µM | SI HTB-140 (Selectivity Index) [4]: 2.29 | IC50 ([5]; Homo sapiens, HaCaT): 53.6 ± 7.3 µM

N.N.[Cl][Pt][Cl] [Ref 1, cisplatin, reference compound]
IC50 ([1]; MTT, 72 h, mean SD): 2.7 ± 1.1 µM | IC50 ([2]; MTT, mean SD): 1.8 ± 0.74 µM | IC50 [3, 16]: 1.9 ± 0.9 µM | IC50 ([4]; MTT, mean SD): 1.4 ± 0.69 µM | IC50 ([5]; MTT, mean SD): 2.8 ± 1.1 µM

COc1cccc2c1C(=O)c1c(O)c3c(c(O)c1C2=O)C[C@@](O)(C(=O)CO)C[C@@H]3O[C@H]1C[C@H](N)[C@H](O)[C@H](C)O1 [Ref 2, doxorubicin, reference compound]
IC50 ([1]; Homo sapiens, A549, 72 h): 0.9 ± 0.19 µM | IC50 ([2]; Homo sapiens, HeLa): 0.6 ± 0.14 µM | IC50 [3, 14]: 0.7 ± 0.16 µM | IC50 ([4]; Homo sapiens): 0.5 ± 0.21 µM

CC[C@@]1(O)C(=O)OCc2c1cc1n(c2=O)Cc2cc3ccccc3nc2-1 [camptothecin]
apoptosis induction (positive control) (HTB-140 cells [6]; HTB-140, 4 µM, 4 h): induced apoptosis | apoptosis induction (positive control) (HeLa cells): induced apoptosis | apoptosis induction (positive control) (A549 cells; A549, 4 µM, 4 h): induced apoptosis | apoptosis induction (positive control) (HaCaT cells [13]): induced apoptosis | apoptosis induction (positive control) (SW620 cells): induced apoptosis
